Measured values reported in PMC3947152 (European journal of nuclear medicine and molecular imaging, 2013).
Read-outs that look alike come from different tables or passages of the source.

How the values were obtained:
[1] = molecular target: hNET (Homo sapiens, UniProt P23975); experiment: Competitive inhibition of ^123I-MIBG binding/uptake in C6-hNET cells; type: cell-based
How it was run: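 C6 cells stably transduced with hNET; triplicate samples of ~0.5×10^6 cells with ~3.7 kBq 123I-MIBG and 0.005–50 nmol unlabeled benzylguanidine competitor in 0.5 mL medium, 37 °C, 2 h. Cells collected by rapid filtration on glass microfiber filters, washed 3× with ice-cold Tris-buffered saline pH 7.4, gamma counted. Cell-bound activity plotted against competitor concentration; IC50 by least-squares fit.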

[2] = tested on: C6-hNET cells; experiment: In vitro uptake in hNET-transduced and wild-type C6 cells; type: cell-based, rat; settings: 2 h incubation at 37 °C
How it was run: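 Both C6-hNET and wild-type C6 cells grown in DMEM HG. 1.0×10^6 cells in 1.0 mL medium, in triplicate, shaken with radiotracer (~11.1 kBq 18F-labeled or ~3.7 kBq radioiodinated) at 37 °C for 2 h. Cells filtered on glass microfiber filters, washed 3× with ice-cold TBS pH 7.4, gamma counted as % added activity per 10^6 cells. Nonspecific uptake measured with 200 µM MIBG (final). 2–5 independent experiments.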

[3] = tested on: C6-hNET xenografts; experiment: PET imaging with ROI analysis of mice bearing C6-hNET and C6-WT xenografts; type: in vivo; settings: for PET image-based tumor-to-intestine signal ratio: C6-hNET xenograft
How it was run: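 Male athymic NCr-nu/nu mice (7–9 weeks) implanted subcutaneously with 5×10^6 C6-hNET cells (right shoulder) and 5×10^6 C6-WT cells (left shoulder) in medium/matrigel 1:1. Scanned at day 20 with tumors 150–350 mm³. Tail-vein injection of 3.7–11.1 MBq 18F tracer in saline. R4 microPET under 2% isoflurane, 10-min acquisitions at 1 h and 4 h p.i., 350–750 keV window. ROI maximum pixel values (%ID/mL) used; 5–7 animals per group.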

[4] = tested on: C6-hNET and C6-WT xenografts; experiment: Biodistribution in animals bearing dual C6-hNET and C6-WT xenografts; type: in vivo, mice; settings: for % Injected Dose/g tissue, C6-WT: C6-WT xenograft; for % Injected Dose/g tissue, C6-hNET: C6-hNET xenograft
[5] = Lipophilicity: distribution coefficient between 1-octanol and PBS pH 7.4; type: physicochemical; settings: 1-octanol/PBS
How it was run: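 Octanol and PBS (pH 7.4) pre-equilibrated together for 24 h. Radiotracer (~11.1 kBq 18F; ~3.7 kBq 123I) added to the octanol/PBS pair, in triplicate, shaken 2 h at room temperature, then centrifuged 5 min at 2,000 rpm. Aliquots of each phase gamma counted; logD = log10(octanol counts/PBS counts).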

[6] = tested on: human serum protein; experiment: Plasma protein binding by ultrafiltration, human; type: in vitro ADME; settings: 37 °C, 0.5 h
How it was run: (§1)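 Radiotracer in 10 µL (~7.4 kBq 18F; ~3.7 kBq 123I) added to 190 µL human or mouse plasma, in triplicate, gently shaken 37 °C, 0.5 h. Ultrafiltration by centrifugation 10 min at 9,000 rpm. 20 µL of pre-filtration plasma (total) and 20 µL of ultrafiltrate (unbound) gamma counted; unbound fraction taken from ultrafiltrate relative to total.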

[7] = tested on: mouse serum protein; experiment: Plasma protein binding by ultrafiltration, mouse; type: in vitro ADME; settings: 37 °C, 0.5 h
How it was run: as §1

[8] = C6-hNET cells, ^123I-MIBG as radioligand, 37 °C, 2 h

Chain of hNET (P23975 whole entry): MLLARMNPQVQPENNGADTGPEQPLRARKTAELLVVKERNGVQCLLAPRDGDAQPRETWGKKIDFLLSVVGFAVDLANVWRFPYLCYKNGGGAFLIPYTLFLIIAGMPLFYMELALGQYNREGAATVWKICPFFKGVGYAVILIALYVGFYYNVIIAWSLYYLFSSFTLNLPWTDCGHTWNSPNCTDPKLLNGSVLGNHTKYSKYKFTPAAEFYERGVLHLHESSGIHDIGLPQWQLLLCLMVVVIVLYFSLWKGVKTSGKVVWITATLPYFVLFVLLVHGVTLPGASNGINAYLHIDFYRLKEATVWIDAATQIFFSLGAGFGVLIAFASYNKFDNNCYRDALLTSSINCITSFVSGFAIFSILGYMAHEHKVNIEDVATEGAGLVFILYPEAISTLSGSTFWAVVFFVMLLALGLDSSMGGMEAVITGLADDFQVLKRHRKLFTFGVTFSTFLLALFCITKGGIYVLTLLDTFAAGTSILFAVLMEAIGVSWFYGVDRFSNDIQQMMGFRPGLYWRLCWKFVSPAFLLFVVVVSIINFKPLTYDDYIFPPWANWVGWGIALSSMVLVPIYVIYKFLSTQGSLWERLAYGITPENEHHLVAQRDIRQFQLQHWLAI

IC50 [1, 8] [µM] | Compound | % Injected Dose/g tissue, Adrenals ([4]; 4 h p.i.) [%ID/g] | % Injected Dose/g tissue, Blood ([4]; 4 h p.i.) [%ID/g] | % Injected Dose/g tissue, Bone ([4]; 4 h p.i.) [%ID/g] | % Injected Dose/g tissue, C6-WT ([4]; 4 h p.i.) [%ID/g] | % Injected Dose/g tissue, Heart ([4]; 4 h p.i.) [%ID/g] | % Injected Dose/g tissue, Intestinal contents (L) ([4]; 4 h p.i.) [%ID/g] | % Injected Dose/g tissue, Intestinal contents (S) ([4]; 4 h p.i.) [%ID/g] | % Injected Dose/g tissue, Intestinal wall (L) ([4]; 4 h p.i.) [%ID/g] | % Injected Dose/g tissue, Intestinal wall (S) ([4]; 4 h p.i.) [%ID/g] | % Injected Dose/g tissue, Kidneys ([4]; 4 h p.i.) [%ID/g] | % Injected Dose/g tissue, Liver ([4]; 4 h p.i.) [%ID/g] | % Injected Dose/g tissue, Lungs ([4]; 4 h p.i.) [%ID/g] | % Injected Dose/g tissue, Muscle ([4]; 4 h p.i.) [%ID/g] | % Injected Dose/g tissue, Pancreas ([4]; 4 h p.i.) [%ID/g] | % Injected Dose/g tissue, Salivary glands ([4]; 4 h p.i.) [%ID/g] | % Injected Dose/g tissue, Spleen ([4]; 4 h p.i.) [%ID/g] | % Injected Dose/g tissue, Stomach ([4]; 4 h p.i.) [%ID/g] | further results
 | N=C(N)NCc1ccc([18F])cc1 [[^18F]PFBG, para-[^18F]fluorobenzylguanidine] |  |  |  |  |  |  |  |  |  |  |  |  |  |  |  |  |  | fold lower uptake in C6-hNET cells than that of ^123I/[^124I]MIBG [2]: 4 fold; PET image-based tumor-to-intestine signal ratio ([3]; 1 h post injection): 0.4±0.1; PET image-based tumor-to-intestine signal ratio ([3]; 4 h post injection): 1.5±0.3
9.8 ± 2.5 | N=C(N)NCc1ccc(F)cc1 [[^18F]PFBG, para-[^18F]fluorobenzylguanidine] |  |  |  |  |  |  |  |  |  |  |  |  |  |  |  |  |  | 
9.8 ± 2.5 | NC(N)=NCc1ccc(F)cc1 [PFBG] |  |  |  |  |  |  |  |  |  |  |  |  |  |  |  |  |  | 
7.2 ± 0.5 | N=C(N)NCc1ccc(I)cc1 [PIBG, para-iodobenzylguanidine] |  |  |  |  |  |  |  |  |  |  |  |  |  |  |  |  |  | 
 | N=C(N)NCc1cccc([18F])c1 [[^18F]MFBG] [meta-[^18F]fluorobenzylguanidine] | 5.56±2.34 | 0.25±0.05 | 0.89±0.16 | 0.57±0.08 | 2.21±0.66 | 1.26±0.23 | 1.36±0.11 | 1.72±0.52 | 2.16±0.26 | 0.99±0.29 | 2.05±0.30 | 1.30±0.20 | 0.62±0.09 | 0.78±0.06 | 6.09±1.02 | 1.50±0.19 | 0.46±0.12 | fold lower affinity to hNET compared to ^123I/[^124I]MIBG ([1]; from IC50 values in C6-hNET cells): 2.8 fold; fold higher accumulation in C6-hNET tumors than [^18F]PFBG ([3]; 1 h p.i., in vivo): 1.6 fold; PET image-based tumor-to-intestine signal ratio ([3]; 1 h post injection): 1.3±0.2; PET image-based tumor-to-intestine signal ratio ([3]; 4 h post injection): 2.4±0.3; % Injected Dose/g tissue, C6-hNET ([4]; 4 h p.i.): 4.25±0.95 %ID/g; C6-hNET/tissue ratio, Blood ([4]; C6-hNET/Blood, 4 h p.i.): 17.1±4.4; C6-hNET/tissue ratio, Intestine wall (L) ([4]; C6-hNET/Intestine wall (L), 4 h p.i.): 1.8±0.7; C6-hNET/tissue ratio, Intestine wall (S) ([4]; C6-hNET/Intestine wall (S), 4 h p.i.): 1.9±0.4; C6-hNET/tissue ratio, Liver ([4]; C6-hNET/Liver, 4 h p.i.): 2.1±0.4; C6-hNET/tissue ratio, Muscle ([4]; C6-hNET/Muscle, 4 h p.i.): 6.8±0.9; C6-hNET/tissue ratio, Salivary gland ([4]; C6-hNET/Salivary gland, 4 h p.i.): 0.7±0.1
 | N=C(N)NCc1cccc(I)c1 [^123I-MIBG, meta-iodobenzylguanidine] | 7.34±2.63 | 0.66±0.10 | 0.71±0.10 | 0.49±0.04 | 2.10±0.14 | 2.25±0.29 | 5.24±0.46 | 2.96±0.74 | 3.67±1.05 | 0.84±0.11 | 2.27±0.18 | 2.84±0.38 | 0.95±0.13 | 1.15±0.13 | 8.41±0.83 | 2.51±0.29 | 0.77±0.34 | logD at 2 h [5]: 0.42 ± 0.01; % unbound to human serum protein [6]: 12.4±0.5 (n = 2) %; % unbound to mouse serum protein [7]: 29.2±2.0 (n = 2) %; IC50 [1]: 1.7 ± 0.6 µM; % Injected Dose/g tissue, C6-hNET ([4]; 4 h p.i.): 4.02±0.35 %ID/g
4.86 ± 0.59 | N=C(N)NCc1cccc(F)c1 [MFBG] |  |  |  |  |  |  |  |  |  |  |  |  |  |  |  |  |  | 
 | N=C(N)NCc1cccc([131I])c1 [[^124I]MIBG, meta-iodobenzylguanidine] | 13.9±1.7 | 0.76±0.15 | 2.56±0.27 | 1.27±0.10 | 19.6±2.5 | 3.62±0.89 | 6.92±1.79 | 7.88±0.74 | 10.3±0.6 | 2.09±0.10 | 5.42±0.44 | 9.50±2.26 | 3.21±0.28 | 3.48±0.31 | 29.1±1.8 | 4.43±0.35 | 2.85±0.54 | % Injected Dose/g tissue, Adrenals ([4]; 24 h p.i.): 7.46±1.78 %ID/g; % Injected Dose/g tissue, Blood ([4]; 24 h p.i.): 0.21±0.02 %ID/g; % Injected Dose/g tissue, Bone ([4]; 24 h p.i.): 0.45±0.09 %ID/g; % Injected Dose/g tissue, C6-WT ([4]; 24 h p.i.): 0.22±0.02 %ID/g; % Injected Dose/g tissue, C6-hNET ([4]; 24 h p.i.): 3.58±0.55 %ID/g; % Injected Dose/g tissue, Heart ([4]; 24 h p.i.): 2.93±0.17 %ID/g; % Injected Dose/g tissue, Intestinal contents (L) ([4]; 24 h p.i.): 2.00±0.06 %ID/g; % Injected Dose/g tissue, Intestinal contents (S) ([4]; 24 h p.i.): 1.76±0.40 %ID/g; % Injected Dose/g tissue, Intestinal wall (L) ([4]; 24 h p.i.): 3.18±0.45 %ID/g; % Injected Dose/g tissue, Intestinal wall (S) ([4]; 24 h p.i.): 2.66±0.18 %ID/g; % Injected Dose/g tissue, Kidneys ([4]; 24 h p.i.): 0.64±0.04 %ID/g; % Injected Dose/g tissue, Liver ([4]; 24 h p.i.): 1.00±0.05 %ID/g; % Injected Dose/g tissue, Lungs ([4]; 24 h p.i.): 1.55±0.37 %ID/g; % Injected Dose/g tissue, Muscle ([4]; 24 h p.i.): 0.69±0.07 %ID/g; % Injected Dose/g tissue, Pancreas ([4]; 24 h p.i.): 0.75±0.10 %ID/g; % Injected Dose/g tissue, Salivary glands ([4]; 24 h p.i.): 7.95±0.81 %ID/g; % Injected Dose/g tissue, Spleen ([4]; 24 h p.i.): 1.36±0.27 %ID/g; % Injected Dose/g tissue, Stomach ([4]; 24 h p.i.): 1.08±0.08 %ID/g
4.9 ± 0.6 | N=C(N)NCc1cccc(F)c1 [[^18F]MFBG] [meta-[^18F]fluorobenzylguanidine] |  |  |  |  |  |  |  |  |  |  |  |  |  |  |  |  |  | 

Compound | IC50 [1, 8] [µM] | % Injected Dose/g tissue, Adrenals ([4]; 4 h p.i.) [%ID/g] | % Injected Dose/g tissue, Blood ([4]; 4 h p.i.) [%ID/g] | % Injected Dose/g tissue, Bone ([4]; 4 h p.i.) [%ID/g] | % Injected Dose/g tissue, C6-WT ([4]; 4 h p.i.) [%ID/g] | % Injected Dose/g tissue, Heart ([4]; 4 h p.i.) [%ID/g] | % Injected Dose/g tissue, Intestinal contents (L) ([4]; 4 h p.i.) [%ID/g] | % Injected Dose/g tissue, Intestinal contents (S) ([4]; 4 h p.i.) [%ID/g] | % Injected Dose/g tissue, Intestinal wall (L) ([4]; 4 h p.i.) [%ID/g] | % Injected Dose/g tissue, Intestinal wall (S) ([4]; 4 h p.i.) [%ID/g] | % Injected Dose/g tissue, Kidneys ([4]; 4 h p.i.) [%ID/g] | % Injected Dose/g tissue, Liver ([4]; 4 h p.i.) [%ID/g] | % Injected Dose/g tissue, Lungs ([4]; 4 h p.i.) [%ID/g] | % Injected Dose/g tissue, Muscle ([4]; 4 h p.i.) [%ID/g] | % Injected Dose/g tissue, Pancreas ([4]; 4 h p.i.) [%ID/g] | % Injected Dose/g tissue, Salivary glands ([4]; 4 h p.i.) [%ID/g] | % Injected Dose/g tissue, Spleen ([4]; 4 h p.i.) [%ID/g] | % Injected Dose/g tissue, Stomach ([4]; 4 h p.i.) [%ID/g] | further results
N=C(N)NCc1cccc(I)c1 [MIBG, meta-iodobenzylguanidine] | 1.72 ± 0.58 |  |  |  |  |  |  |  |  |  |  |  |  |  |  |  |  |  | 
